ABCB1 inh – blocks JC-1 efflux by human ABCB1 transporter; CCRF-Adr cells, flow cytometry; 190,000 tested, 0.067% active; P08183; AID 1326; inhibition, % at 6.6 µM; in the data active = inhibition above about 40%;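 note: higher value means more JC-1 retained so stronger ABCB1 efflux block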
PHOSPHO1 inh – blocks human PHOSPHO1 phosphatase activity; 290,000 tested, 1.1% active; inhibition, % at 13.3 µM; recombinant PHOSPHO1, absorbance phosphatase assay; in the data active = inhibition above about 60%
p47phox inh – blocks human p47phox regulatory protein of NADPH oxidases; 220,000 tested, 0.53% active; AID 1274; p47phox/p22phox peptide binding, fluorescence polarization, 2 h; inhibition, % at 24.7 µM; P14598;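 active = inhibition above about 30%, limit read from the data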
HSV replic up – HSV replication enhancement; HSV replication augmentation in cells, fold increase; maximum fold increase; 220,000 tested, 0.005% active; in the data active = maximum fold increase above about 1.5; tested in PC3 cells
ABCG2 inh – human ABCG2 inhibition, ABCB1 as counter-screen | inhibition, % at 6.6 µM | IgMXP3 cells, JC-1 efflux, flow cytometry | Q9UNQ0 | AID 1325 | 190,000 tested, 0.1% active;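 active = inhibition above 80%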
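Test system: IgMXP3 cells (ABCG2) mixed with DDAO far-red-labelled CCRF-Adr cells (ABCB1). Reagent: JC-1 transporter substrate. Compound dosing: single test compound dose, 6.6 µM final. Times: 10 min compound exposure, 25 °C. Detection: flow cytometry of retained JC-1 fluorescence. Read-out basis: efflux inhibition in percent versus controls. Controls: nicardipine and DMSO wells.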
PKD1 inh – blocks activity of human protein kinase D1; inhibition, % (test concentration not listed); 200,000 tested, 0.056% active; PKD1 kinase fluorescence polarization assay; AID 797; in the data active = inhibition above about 50%
Numbers stand for hits. Shown are actives, neighbours in structure and some others; about 1.6% of the full set was active somewhere.

Results for Cc1ccc(-n2c(O)c(C=NC3CCS(=O)(=O)C3)c3ccccc3c2=O)cc1 (stereo not drawn) ?
ABCB1 inh: inactive; PHOSPHO1 inh: inactive; p47phox inh: 51.2; HSV replic up: inactive; ABCG2 inh: inactive; PKD1 inh: inactive

What do the screens show for `CC(C)OC(=O)CSc1nnc(-c2cnccn2)n1Cc1ccco1`?
ABCB1 inh: inactive; PHOSPHO1 inh: inactive; p47phox inh: inactive; HSV replic up: inactive; ABCG2 inh: inactive; PKD1 inh: inactive

How did CCOC(=O)c1ccccc1NC(=O)c1c(O)c2ccccc2n(CC)c1=O do in these assays?
ABCB1 inh: inactive; PHOSPHO1 inh: inactive; p47phox inh: inactive; HSV replic up: inactive; ABCG2 inh: inactive; PKD1 inh: inactive

What do the screens show for `Cc1cc(C)c(S(=O)(=O)N(C)CC(N)=O)c(C)c1`?
ABCB1 inh: inactive; PHOSPHO1 inh: inactive; p47phox inh: 62.6; HSV replic up: inactive; ABCG2 inh: inactive; PKD1 inh: inactive

How did Cc1ccc(OCc2n[nH]c(=S)n2N)cc1C do in these assays?
ABCB1 inh: inactive; PHOSPHO1 inh: inactive; p47phox inh: inactive; HSV replic up: inactive; ABCG2 inh: inactive; PKD1 inh: inactive

What do the screens show for `CCOc1ccc(NC(=O)Cn2sc3nc(C)cc(C)c3c2=O)cc1`?
PHOSPHO1 inh: inactive; p47phox inh: 40; HSV replic up: inactive

What do the screens show for `CCOC(=O)C1CCCN(C(=O)C2CCN(S(=O)(=O)c3cccs3)CC2)C1` (stereo not drawn)?
ABCB1 inh: inactive; PHOSPHO1 inh: inactive; p47phox inh: inactive; HSV replic up: inactive; ABCG2 inh: inactive; PKD1 inh: inactive

How did Cc1cc(C)c2c(=O)n(CC(=O)NCCCN3CCN(c4ccccc4F)CC3)sc2n1 do in these assays?
ABCB1 inh: inactive; PHOSPHO1 inh: inactive; p47phox inh: 51; ABCG2 inh: inactive; PKD1 inh: inactive

How did COC(=O)CCC/C=C1/SCC(NC(=O)c2ccccc2)C1=O (stereo not drawn) do in these assays?
ABCB1 inh: inactive; PHOSPHO1 inh: 64; p47phox inh: inactive; HSV replic up: inactive; ABCG2 inh: inactive; PKD1 inh: inactive

Results for Clc1ccc(/C=N/N2CCCCC2)cc1 ?
PHOSPHO1 inh: 65; p47phox inh: inactive; HSV replic up: inactive

Results for CCOc1ccccc1NC(=O)CN1C(=O)CSC(C)C1=O (stereo not drawn) ?
ABCB1 inh: inactive; PHOSPHO1 inh: 64.7; HSV replic up: inactive; ABCG2 inh: inactive; PKD1 inh: inactive

How did Cc1cccc2cc3c(N)c(C#N)sc3nc12 do in these assays?
ABCB1 inh: inactive; PHOSPHO1 inh: 64; p47phox inh: inactive; HSV replic up: inactive; ABCG2 inh: inactive; PKD1 inh: inactive

Results for Cn1c(CC(=O)Nc2ccccc2)n[nH]c1=S ?
ABCB1 inh: inactive; PHOSPHO1 inh: 60; p47phox inh: inactive; HSV replic up: inactive; ABCG2 inh: inactive; PKD1 inh: inactive

Results for O=c1c2ccccc2nc(N/N=C/c2c(O)ccc3ccccc23)n1O ?
ABCB1 inh: inactive; PHOSPHO1 inh: 66; p47phox inh: inactive; ABCG2 inh: inactive; PKD1 inh: inactive

What do the screens show for `COc1ccc(C(C)C)cc1S(=O)(=O)n1ccnc1C`?
ABCB1 inh: inactive; PHOSPHO1 inh: inactive; p47phox inh: inactive; HSV replic up: inactive; ABCG2 inh: inactive; PKD1 inh: inactive

How did CC(=O)Oc1ccc(/C(C)=N/N2CCN(Cc3ccc(C)cc3)CC2)cc1 do in these assays?
PHOSPHO1 inh: inactive

What do the screens show for `Cc1ccc(C(=O)Oc2cc(C)n(C)c(=O)c2)cc1`?
ABCB1 inh: inactive; PHOSPHO1 inh: inactive; p47phox inh: inactive; HSV replic up: inactive; ABCG2 inh: inactive; PKD1 inh: inactive

What do the screens show for `CCc1ccc(NC(=S)NNC(=O)c2ccccc2OC(F)F)cc1`?
ABCB1 inh: inactive; PHOSPHO1 inh: inactive; p47phox inh: inactive; HSV replic up: inactive; ABCG2 inh: inactive; PKD1 inh: inactive

Results for Cc1cc(C)nc(SCc2csc(-c3ccccc3)n2)n1 ?
ABCB1 inh: inactive; PHOSPHO1 inh: inactive; p47phox inh: inactive; HSV replic up: inactive; ABCG2 inh: inactive; PKD1 inh: inactive

What do the screens show for `CCCC[n+]1ccn(-c2nc3c([N+](=O)[O-])cccc3n2C)c1`?
PHOSPHO1 inh: inactive

How did COc1ccc(N2C(C)=CS/C2=C(/C#N)c2nnc(N3CCOCC3)n2-c2ccccc2)cc1 do in these assays?
ABCB1 inh: inactive; PHOSPHO1 inh: inactive; p47phox inh: inactive; HSV replic up: inactive; ABCG2 inh: inactive; PKD1 inh: inactive

How did COc1ccc(C(C)(C)C)cc1S(=O)(=O)N1CCC(C(N)=O)CC1 do in these assays?
ABCB1 inh: inactive; PHOSPHO1 inh: inactive; p47phox inh: inactive; HSV replic up: inactive; ABCG2 inh: inactive; PKD1 inh: inactive

Results for CCOc1cc(/C=N/N=C(N)N)ccc1OCc1ccc(Cl)cc1 ?
ABCB1 inh: inactive; PHOSPHO1 inh: inactive; p47phox inh: 76.6; HSV replic up: inactive; ABCG2 inh: inactive; PKD1 inh: inactive

Results for COc1cccc(N2CCN(C(=S)NCc3ccco3)CC2)c1 ?
ABCB1 inh: inactive; PHOSPHO1 inh: inactive; p47phox inh: inactive; HSV replic up: inactive; ABCG2 inh: inactive; PKD1 inh: inactive

How did O=C(N/N=C/c1ccc(O)cc1)c1csc2c1CCCC2 do in these assays?
ABCB1 inh: inactive; PHOSPHO1 inh: inactive; p47phox inh: inactive; HSV replic up: inactive; ABCG2 inh: inactive; PKD1 inh: inactive

How did CCc1nnc(NC(=O)CSc2nnc(Cc3ccc(OC)cc3)o2)s1 do in these assays?
ABCB1 inh: inactive; PHOSPHO1 inh: inactive; p47phox inh: inactive; HSV replic up: inactive; ABCG2 inh: inactive; PKD1 inh: inactive

How did COc1ccccc1/C=C/C=N/n1c(-c2cc(C)[nH]n2)n[nH]c1=S do in these assays?
ABCB1 inh: inactive; PHOSPHO1 inh: 62.2; p47phox inh: inactive; HSV replic up: inactive; ABCG2 inh: inactive; PKD1 inh: inactive

How did CC(=O)N1C=Cc2c(c(C)c3c([nH]c4ccccc43)c2C)C1 do in these assays?
PHOSPHO1 inh: inactive; p47phox inh: 77.3; HSV replic up: inactive

Results for Cc1ccc(S(=O)(=O)NCc2ccc(C(=O)N3CCN(c4ccccc4)CC3)cc2)cc1 ?
PHOSPHO1 inh: 73

Results for CCn1c(SCC(=O)Nc2c(C)n(C)n(-c3ccccc3)c2=O)nc2c1c(=O)n(C)c(=O)n2C ?
ABCB1 inh: inactive; PHOSPHO1 inh: 64; p47phox inh: inactive; HSV replic up: inactive; ABCG2 inh: inactive; PKD1 inh: inactive

What do the screens show for `CCN1C(=S)SC(=O)C1=C1C=C(C)OC(C)=C1`?
ABCB1 inh: inactive; PHOSPHO1 inh: inactive; p47phox inh: inactive; HSV replic up: inactive; ABCG2 inh: inactive; PKD1 inh: inactive

How did CC(C)C1Cc2c(C#N)c(N)sc(=S)c2CO1 (stereo not drawn) do in these assays?
ABCB1 inh: inactive; PHOSPHO1 inh: 89; p47phox inh: inactive; HSV replic up: inactive; ABCG2 inh: inactive; PKD1 inh: inactive

How did CCCCNC(=O)CSc1nc2ccsc2c(=O)n1CCCC(=O)NCCc1ccc(S(N)(=O)=O)cc1 do in these assays?
ABCB1 inh: inactive; PHOSPHO1 inh: inactive; p47phox inh: 31.0; HSV replic up: inactive; ABCG2 inh: inactive; PKD1 inh: inactive

How did CNS(=O)(=O)c1cccc(C(=O)OCC(=O)N2CCc3ccccc3C2)c1 do in these assays?
ABCB1 inh: inactive; PHOSPHO1 inh: inactive; p47phox inh: 30; HSV replic up: inactive; ABCG2 inh: inactive; PKD1 inh: inactive

Results for CCOC(=O)C1CCCN(C(=O)C2CCN(S(=O)(=O)CC)CC2)C1 (stereo not drawn) ?
ABCB1 inh: inactive; PHOSPHO1 inh: 60.1; p47phox inh: inactive; HSV replic up: inactive; ABCG2 inh: inactive; PKD1 inh: inactive

Results for CCCCNC1=CC(=O)C(=O)c2ccccc21 ?
ABCB1 inh: inactive; PHOSPHO1 inh: 60; p47phox inh: inactive; HSV replic up: inactive; ABCG2 inh: inactive; PKD1 inh: inactive
